The target in test [1] is T1, Muscarinic acetylcholine receptor (Rattus norvegicus) (UniProt P08482+P08483+P08485+P08911+P10980). As to the kind of experiment: Ratio of Muscarinic acetylcholine receptor affinity (IC50) of test compound to that of disopyramide; 1/6. Type of test: protein assay.
For test [2], the species on record is Canis familiaris. Nature of the test: Mean effective dose required to suppress ventricular ectopic rate in dog greater than or equal to 25% for a minimum duration of 10 min. The test is classed as functional. Particulars: Canis lupus familiaris, Cardiac ventricle, read-out: MED.
Test [3] deals with Canis familiaris. Nature of the test: Myocardial depression determined by monitoring the maximum rate of rise of left ventricular pressure in dog at 9 mg/kg dose. Type of test: functional, Canis lupus familiaris, Heart left ventricle. An outline of the steps: (§1)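 Closed-chest anesthetized dogs given compound intravenously at the stated dose; myocardial depression taken as percent decrease in maximum rate of rise of left ventricular pressure (max dP/dt), mean ± standard error of the mean over the dogs tested. ≤25% depression at the mean effective antiarrhythmic dose was deemed acceptable.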

The target of test [4] is T1, Muscarinic acetylcholine receptor (Rattus norvegicus). Nature of the test: Ratio of Muscarinic acetylcholine receptor affinity (IC50) of test compound to that of disopyramide; 1/24. Type of test: protein assay.
The target is the same in test [5]. As to the kind of experiment: (§2) Ratio of Muscarinic acetylcholine receptor affinity (IC50) of test compound to that of disopyramide. The test is classed as protein assay.
Test [6] has the same target. As to the kind of experiment: Ratio of Muscarinic acetylcholine receptor affinity (IC50) of test compound to that of disopyramide; 1/2. The test is classed as protein assay.
Test [7] is filed under the species Canis familiaris. As to the kind of experiment: Mean effective dose required to suppress ventricular ectopic rate in dog greater than or equal to 25% for a minimum duration of 10 min; Side effects. Type of test: functional, organism-based. The conditions noted are these: Canis lupus familiaris; Cardiac ventricle.
The subject of test [8] is Canis familiaris. Nature of the test: Myocardial depression determined by monitoring the maximum rate of rise of left ventricular pressure in dog at 3 mg/kg dose. The test is classed as functional, Canis lupus familiaris, Heart left ventricle. An outline of the steps:
as §1

Test [9] has as its target T1, Muscarinic acetylcholine receptor (Rattus norvegicus). Nature of the test: Ratio of Muscarinic acetylcholine receptor affinity (IC50) of test compound to that of disopyramide; 1/16. The test is classed as protein assay.
The species named for test [10] is Canis familiaris. As to the kind of experiment: Mean effective dose required to suppress ventricular ectopic rate in dog greater than or equal to 25% for a minimum duration of 10 min; Lethal. The conditions noted are these: Canis lupus familiaris, Cardiac ventricle, read-out: MED. The test is classed as functional.
For test [11], the target named is T1, Muscarinic acetylcholine receptor (Rattus norvegicus). Nature of the test: Ratio of Muscarinic acetylcholine receptor affinity (IC50) of test compound to that of disopyramide; 1/4. The test is classed as protein assay.
For test [12] the target is unchanged. The description is as §2. The test is classed as protein assay. The method in brief:
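Muscarinic receptor binding by displacement of [³H]QNB, test compound at three to six concentrations in triplicate. IC50 from log probit analysis. Value expressed as IC50(test)/IC50(disopyramide).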
This is another data set of the same source.

Test [13] concerns Canis familiaris. As to the kind of experiment: Myocardial depression determined by monitoring the maximum rate of rise of left ventricular pressure in dog at 10 mg/kg dose. Type of test: functional, Canis lupus familiaris, Heart left ventricle.

As for `CC(C)N(CCC1(c2ccccc2)CC2CCCCN2C1=O)C(C)C.Cl` (centres undefined), the Ratio in test [1] is 0.167. The minimal effective dose in test [2] amounted to 10 mg/kg.

In test [3], `CC(=O)N(CCC(CCN1CCCCC1)(C(N)=O)c1ccccc1Cl)C(C)C` (centres undefined) [BIDISOMIDE] came in with a Decrease of 20%. Besides, the Ratio in [4] was 0.0417. Besides, in test [2], the minimal effective dose is 9 mg/kg.

Consider `CC(C)N(CCC1(c2ccccc2Cl)CC2CCCCN2C1=O)C(C)C` (centres undefined), for which the Ratio worked out at 1 in test [5] and 0.5 in test [6]. Besides, the MED entry in test [7] was “Side effects”. Further, the minimal effective dose in test [2] was determined as 3.5 mg/kg.

With `CC(C)N(CCC1(c2ccc(-c3ccccc3)cc2)CC2CCCCN2C1=O)C(C)C` (centres undefined), the Decrease in test [8] stood at 35%. The Ratio in test [9] stood at 0.0625. For the same compound, in [2], the minimal effective dose turned out to be 3 mg/kg.

Consider `CC(C)N(CCC(CCN1CCCCC1)(C(N)=O)c1ccccc1Cl)C(=O)c1ccccc1` (centres undefined), for which the figures for the minimal effective dose in test [10] and in [2] were 5 mg/kg and 2 mg/kg, respectively.

`CC(C)N(CCC(CCC1CCCCN1)(C(N)=O)c1ccccc1Cl)C(C)C` (centres undefined): the Ratio in test [11] is 0.25. The minimal effective dose in [2] is 12.5 mg/kg.

`CC(C)N(CCC(C(N)=O)(c1ccccc1)c1ccccn1)C(C)C` (centres undefined) [DISOPYRAMIDE]: the Ratio in test [12] amounted to 1. Besides, the Decrease in test [13] was determined as 56%. Moreover, the minimal effective dose in test [2] is 10 mg/kg.
